Data set [1] deals with Human immunodeficiency virus 1. Put plainly: Antiviral activity against HIV1 HXB2 infected in human TZM-bl cells preincubated for 30 min followed by viral infection and measured after 3 days by luciferase based assay. Format: functional, organism-based. The following applies: Human immunodeficiency virus 1, M:B_HXB2R. In a few lines:
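Single-cycle pseudovirus carrying HXB2 Env (CXCR4-tropic), made in HEK293T by co-transfecting an Env-deleted backbone (pSG3Δenv or pNL4-3.Luc.R-E-) with an Env plasmid. TZM-bl cells were seeded at 1 × 10^4/well and grown overnight. Virus was pretreated with graded compound concentrations, then added. Cells were washed and lysed, and IC50 was taken from percent inhibition.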

For a further data set, the system named is TZM. Put plainly: Cytotoxicity against human TZM-bl cells incubated for 3 days by MTS assay. It is filed as cell-based. Particulars: 72 h.
Data set [2] can be described thus: Cytotoxicity against dog Cf2Th-CCR5 cells infected with CD4-dependent pseudovirus HIV1 ADA incubated for 48 hrs by MTS assay.

`NC[C@@H](NC(=O)c1ccc(-c2ccc(C(F)(F)F)nc2)[nH]1)c1nc(CO)cs1` displayed a half-maximal inhibitory concentration (IC50) in data set [1] of 12.7 µM.
`COc1cc(-c2ccc(C(=O)N[C@@H](CN)c3nc(CO)cs3)[nH]2)ccn1`: the IC50 in data set [1] was greater than 11 µM. The compound further yielded a cytotoxic concentration (CC50) in the data set with TZM greater than 133 µM.
With `NC[C@@H](NC(=O)c1ccc(-c2ccc(Cl)nc2)[nH]1)c1nc(CO)cs1`, the 50% inhibitory concentration (IC50) in data set [1] was greater than 11 µM.
In data set [1], `NC[C@@H](NC(=O)c1ccc(-c2ccc(Cl)cn2)[nH]1)c1ncc(CO)s1` returned an IC50 of 0.85 µM. In the data set on TZM, this compound registered a 50% cytotoxic concentration (CC50) of 144 µM.
The matching figures for `NC[C@H](NC(=O)c1ccc(-c2ccc(C(F)(F)F)cn2)[nH]1)c1ncc(C(O)CO)s1` (stereo not given in full): 5.9 µM and greater than 113 µM.
For the compound `NC[C@@H](NC(=O)c1ccc(-c2ccc(C(F)(F)F)cn2)[nH]1)c1ncc(CO)s1`, the IC50 in data set [1] stood at 0.96 µM. In the data set on TZM, this compound showed a half-maximal cytotoxic concentration (CC50) greater than 122 µM.
On the same counts, the results for `Cc1cc(-c2ccc(Cl)cn2)[nH]c1C(=O)N[C@H](CN)c1ncc(CO)s1` are 1.2 µM and 98.3 µM.
Compound `NC[C@@H](NC(=O)c1ccc(-c2ccc(C(F)(F)F)cn2)[nH]1)c1ncc(C(O)CO)s1` (stereo not given in full) showed a 50% inhibitory concentration (IC50) in data set [1] of 2.1 µM. This lies in the single-digit micromolar range.
The same measure, in the same setting: then `NC[C@H](NC(=O)c1ccc(-c2ccc(C(F)(F)F)cn2)[nH]1)c1ncc(CO)s1`, with 1.2 µM.
As to `NC[C@H](NC(=O)c1ccc(-c2ccc(C(F)(F)F)cn2)[nH]1)c1nccs1`, the midpoint of inhibition in data set [1], the IC50, lay at 1.2 µM. The CC50 in the data set with TZM was determined as 93.6 µM.
On to `NC[C@H](NC(=O)c1ccc(-c2ccc(F)cn2)[nH]1)c1nc(CO)cs1`, for which the concentration for half-maximal inhibition (IC50) in data set [1] was greater than 11 µM. Moreover, the cytotoxic concentration (CC50) with TZM was greater than 138 µM.
As to `Cc1cc(-c2ccc(C(F)(F)F)cn2)[nH]c1C(=O)N[C@H](CN)c1nc(CO)cs1`, in data set [2], the Activity result is listed as “Non-Toxic”.
On to `NC[C@@H](NC(=O)c1ccc(-c2ccc(C(F)(F)F)cn2)[nH]1)c1nc(CO)cs1`, for which the half-inhibitory concentration (IC50) in data set [1] worked out at 0.59 µM. This compound gave a cytotoxic concentration (CC50) with TZM of 94.3 µM.
On the same counts, the results for `Cc1ccc(-c2ccc(C(=O)N[C@@H](CN)c3nc(CO)cs3)[nH]2)nc1` are greater than 11 µM and greater than 140 µM.
On the same counts, the results for `NC[C@@H](NC(=O)c1ccc(-c2ccc(C(F)(F)F)nn2)[nH]1)c1nc(CO)cs1` are greater than 12 µM and greater than 73 µM.
Compound `NC[C@@H](NC(=O)c1ccc(-c2ccc(Cl)cn2)[nH]1)c1nc(CO)cs1` returned an IC50 in data set [1] of 5 µM. In addition, the CC50 in the data set with TZM is greater than 132 µM.
On the same counts, the results for `CC(C)(N)[C@H](NC(=O)c1ccc(-c2ccc(C(F)(F)F)cn2)[nH]1)c1ncc(CO)s1` are 0.5 µM and 42.4 µM.
`NC[C@@H](NC(=O)c1ccc(-c2ncc(Cl)cn2)[nH]1)c1nc(CO)cs1` registered an IC50 in data set [1] greater than 15.8 µM.
Compound `NC[C@@H](NC(=O)c1ccc(-c2ccc(C(F)(F)F)cn2)[nH]1)c1nc(CO)c(CO)s1` yielded an IC50 in data set [1] of 1.8 µM. The half-maximal cytotoxic concentration (CC50) in the data set on TZM was greater than 113 µM.
On the same counts, the results for `Cc1cc(-c2ccc(C(F)(F)F)cn2)[nH]c1C(=O)N[C@@H](c1ncc(CO)s1)C(C)(C)N` are 0.6 µM and 35.3 µM.
The matching figures for `CC(C)(N)[C@H](NC(=O)c1ccc(-c2ccc(C(F)(F)F)cn2)[nH]1)c1nc(CO)cs1`: 0.58 µM and 59 µM.
`NC[C@H](NC(=O)c1ccc(-c2ccc(C(F)(F)F)cn2)[nH]1)c1nc(CO)c(CO)s1`: in data set [1], the concentration for half-maximal inhibition (IC50) was greater than 13 µM.
On the same count and under the same terms, the figure for `NC[C@@H](NC(=O)c1ccc(-c2ccc(C(F)(F)F)cn2)[nH]1)c1nc(C(O)CO)cs1` (stereo not given in full) is 5.2 µM.
Compound `NC[C@H](NC(=O)c1ccc(-c2ccc(C(F)(F)F)nc2)[nH]1)c1nc(CO)cs1` returned a half-inhibitory concentration (IC50) in data set [1] of 11.9 µM. Moreover, the CC50 in the data set on TZM was greater than 122 µM.
The matching figures for `NC[C@@H](NC(=O)c1ccc(-c2ccc(C(F)(F)F)cn2)[nH]1)c1nc(CCO)cs1`: 1.7 µM and 100 µM.
`COc1cc(-c2ccc(C(=O)N[C@H](CN)c3nc(CO)cs3)[nH]2)ccn1` displayed a concentration for half-maximal inhibition (IC50) in data set [1] greater than 11 µM.
As to `NC[C@@H](NC(=O)c1ccc(-c2ccc(C(F)(F)F)cn2)[nH]1)c1nc(CCCO)cs1`, in data set [1], 2.3 µM corresponded to half-maximal inhibition (IC50). Moreover, in the data set with TZM, the 50% cytotoxic concentration (CC50) was greater than 114 µM.
The matching figures for `Cc1cc(-c2ccc(Cl)cn2)[nH]c1C(=O)N[C@@H](CN)c1ncc(CO)s1`: 2.4 µM and 95 µM.
In the data set on TZM, `Cc1cc(-c2ccc(C(F)(F)F)cn2)[nH]c1C(=O)N[C@H](CN)c1ncc(CO)s1` registered a CC50 of 92.8 µM.
`CC(C)(N)[C@@H](NC(=O)c1ccc(-c2ccc(C(F)(F)F)cn2)[nH]1)c1ncc(CO)s1` came in with a 50% inhibitory concentration (IC50) in data set [1] of 0.52 µM. In the data set with TZM, it took 74 µM to reach half-maximal cytotoxicity (CC50).
`NC[C@H](NC(=O)c1ccc(-c2ccc(Cl)cn2)[nH]1)c1nc(CO)cs1` showed an IC50 in data set [1] of 1.7 µM.
In data set [1], `NC[C@H](NC(=O)c1ccc(-c2ccc(C(F)(F)F)cn2)[nH]1)c1nc(CO)cs1` came in with an IC50 of 0.3 µM. The CC50 with TZM came to 77.9 µM.
On the same counts, the results for `NC[C@H](NC(=O)c1ccc(-c2ccc(Cl)cn2)[nH]1)c1ncc(CO)s1` are 2.7 µM and 142 µM.
On the same counts, the results for `NC[C@@H](NC(=O)c1ccc(-c2ccc(C(F)(F)F)cn2)[nH]1)c1nccs1` are 2 µM and 89.3 µM.
For the compound `NC[C@H](NC(=O)c1ccc(-c2ccc(C(F)(F)F)cn2)[nH]1)c1nc(CCCO)cs1`, the half-inhibitory concentration (IC50) in data set [1] came out at 0.89 µM. In the data set on TZM, this compound had a cytotoxic concentration (CC50) of 81.2 µM.
The matching figures for `NC[C@H](NC(=O)c1ccc(-c2ncc(Cl)cn2)[nH]1)c1nc(CO)cs1`: greater than 15.8 µM and greater than 66 µM.
The matching figures for `NC[C@H](NC(=O)c1ccc(-c2ccc(Cl)nc2)[nH]1)c1nc(CO)cs1`: greater than 11 µM and greater than 132 µM.
In data set [1], `NC[C@H](NC(=O)c1ccc(-c2ccc(C(F)(F)F)nn2)[nH]1)c1nc(CO)cs1` yielded an IC50 greater than 12 µM.
In data set [1], `NC[C@H](NC(=O)c1ccc(-c2ccc(C(F)(F)F)cn2)[nH]1)c1nc(C(O)CO)cs1` (stereo not given in full) gave a concentration for half-maximal inhibition (IC50) of 3.8 µM. Moreover, the CC50 in the data set on TZM is greater than 113 µM.
Regarding `CC1(C)CC(NC(=O)C(=O)Nc2ccc(Cl)cc2)CC(C)(C)N1`, the Activity result in data set [2] is given as “Non-Toxic”.
With `Cc1ccc(-c2ccc(C(=O)N[C@H](CN)c3nc(CO)cs3)[nH]2)nc1`, in data set [1], half-maximal inhibition (IC50) was put at 9.6 µM.
With `Cc1cc(-c2ccc(C(F)(F)F)cn2)[nH]c1C(=O)NC(C)(CN)c1nc(CO)cs1` (racemic), half-maximal inhibition in data set [1] (IC50) was put at 2.6 µM. Further, in the data set on TZM, the CC50 is greater than 68.3 µM.
`Cc1cc(-c2ccc(C(F)(F)F)cn2)[nH]c1C(=O)N[C@@H](CN)c1nc(CO)cs1` showed a 50% cytotoxic concentration (CC50) in the data set with TZM of 85 µM.
In data set [1], `Cc1cc(-c2ccc(C(F)(F)F)cn2)[nH]c1C(=O)N[C@H](c1ncc(CO)s1)C(C)(C)N` yielded an IC50 of 0.43 µM. This compound displayed a cytotoxic concentration (CC50) in the data set on TZM of 37.5 µM.
`NC[C@@H](NC(=O)c1ccc(-c2ccc(F)cn2)[nH]1)c1nc(CO)cs1` registered a concentration for half-maximal inhibition (IC50) in data set [1] greater than 11 µM.
In data set [1], `CC(CN)(NC(=O)c1ccc(-c2ccc(C(F)(F)F)cn2)[nH]1)c1nc(CO)cs1` (racemic) returned an IC50 of 5.1 µM. The CC50 in the data set on TZM is greater than 70.5 µM.
On the same counts, the results for `CC(C)(N)[C@@H](NC(=O)c1ccc(-c2ccc(C(F)(F)F)cn2)[nH]1)c1nc(CO)cs1` are 1.7 µM and 61 µM.
On the same counts, the results for `NC[C@H](NC(=O)c1ccc(-c2ccc(C(F)(F)F)cn2)[nH]1)c1nc(CCO)cs1` are 0.76 µM and 91 µM.

As a reminder, the IC50 is the concentration that gives 50% inhibition. The low end stands for greater potency in that assay, the high end for weaker potency in that assay. As a reminder, the CC50 is the concentration giving 50% cytotoxicity.

The values above are taken from ChEMBL document CHEMBL4402563, “Preclinical Optimization of gp120 Entry Antagonists as anti-HIV-1 Agents with Improved Cytotoxicity and ADME Properties through Rational Design, Synthesis, and Antiviral Evaluation” (J Med Chem, 2020).
